Tests used:
[1] = biological target: Kappa-type opioid receptor (Cavia porcellus) (UniProt P41144); test: (§1) Binding affinity of compound was measured against Opioid receptor kappa 1 on electrically stimulated guinea pig ileal longitudinal muscle myenteric plexus (GPI) at 100 nM preparation using U-50,488H as agonist
Outline: (§2)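 Electrically stimulated guinea pig ileal longitudinal muscle was used for μ agonists (M, DAMGO) and κ agonists (EK, U50488H). Mouse vas deferens was used for δ agonists (DADLE, DPDPE). Antagonist at 100 nM unless specified, preincubated 15 min. Agonist concentration-response curves were run without and then with antagonist in the same tissue, giving IC50s. Ke = [antagonist]/(IC50 ratio − 1).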

[2] = biological target: T1, Mu-type opioid receptor (Cavia porcellus, UniProt P97266); test: (§3) Binding affinity of compound was measured against Opioid receptor mu 1 on electrically stimulated guinea pig ileal longitudinal muscle myenteric plexus (GPI)at 100 nM preparation using DAMGO as agonist; outline: as §2
[3] = biological target: Delta-type opioid receptor (Mus musculus) (UniProt P32300); test: Maximal inhibition of compound was measured on Mouse vas deferens(MVD) preparation; assay type: functional
Outline: (§4)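 Agonist activity at 1 μM on electrically stimulated guinea pig ileum and mouse vas deferens preparations. Maximal inhibition or stimulation was recorded, averaged over three determinations.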

[4] = biological target: T2, Kappa-type opioid receptor (Cavia porcellus, UniProt P41144); test: as §1; outline: as §2
[5] = biological target: Kappa-type opioid receptor (Cavia porcellus) (UniProt P41144); test: Binding affinity of compound was measured against Opioid receptor kappa 1 on electrically stimulated guinea pig ileal longitudinal muscle myenteric plexus (GPI) at 100 nM preparation using EK as agonist; outline: as §2
[6] = biological target: Mu-type opioid receptor (Cavia porcellus) (UniProt P97266); test: as §3; outline: as §2
[7] = biological target: Delta-type opioid receptor (Mus musculus) (UniProt P32300); test: Binding affinity of compound was measured against Opioid receptor delta 1 in mouse vas deferens (MVD) smooth muscle preparation at 100 nM using DADLE as standard agonist; outline: as §2
[8] = biological target: Mu-type opioid receptor (Cavia porcellus) (UniProt P97266); test: Binding affinity of compound was measured against Opioid receptor mu 1 on electrically stimulated guinea pig ileal longitudinal muscle myenteric plexus (GPI)at 100 nM preparation using M as agonist; outline: as §2
[9] = biological target: Mu-type opioid receptor (Cavia porcellus) (UniProt P97266); test: Maximal inhibition of compound was measured on guinea pig ileal longitudinal muscle (GPI) preparation at 1 uM concentration; assay type: functional, tissue-based; conditions: Muscle tissue; outline: as §4
[10] = test system: Mus musculus; test: Compound was tested for antagonism of the antinociceptive effect of M opioid agonist, sc in mice in an acetic acid writhing assay in a control group; assay type: functional
Outline: (§5)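 Mouse acetic acid writhing assay. Antagonist was given icv at 100 nmol in 5 μL saline, timed so its 60-min peak effect fell at the centre of the observation period. Agonists (M, EK, U50488H) were given sc at four dose levels to control and treated mice. ED50 ratio = treated ED50 / control ED50.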

[11] = Compound was tested for antagonist activity against Opioid receptor delta 1 in mouse vas deferens (MVD) smooth muscle preparation at 100 nM using DADLE as agonist; assay type: functional; outline: as §2
[12] = test system: Mus musculus; test: Compound was tested for antagonism of the antinociceptive effect of EK opioid agonist, sc in mice in an acetic acid writhing assay in a control group; assay type: functional; outline: as §5
[13] = test system: Mus musculus; test: Compound was tested for antagonism of the antinociceptive effect of M opioid agonist, sc in mice in an acetic acid writhing assay in a treated group(icv with 100 nmol of 2.HCl in 5 microL of saline); assay type: functional; outline: as §5
[14] = test system: Kappa-type opioid receptor; test: Compound was tested for antagonist activity against kappa opioid receptor on electrically stimulated guinea pig ileal longitudinal muscle myenteric plexus (GPI) at 100 nM using EK as agonist ligand.; assay type: functional; outline: as §2
[15] = test system: Mus musculus; test: compound was tested for antagonism of the antinociceptive effect of EK opioid agonist, sc in mice in an acetic acid writhing assay in a treated group(icv with 100 nmol of 2.HCl in 5 microL of saline); assay type: functional; outline: as §5
[16] = biological target: Delta-type opioid receptor (Mus musculus) (UniProt P32300); test: Binding affinity of compound was measured against Opioid receptor delta 1 in mouse vas deferens (MVD) smooth muscle preparation at 100 nM using DPDPE as standard agonist; outline: as §2
[17] = biological target: Mu-type opioid receptor (Homo sapiens) (UniProt P35372); test: Compound was tested for antagonist activity against mu opioid receptor on electrically stimulated guinea pig ileal longitudinal muscle myenteric plexus (GPI) at 100 nM using DAMGO as agonist ligand.; assay type: functional; outline: as §2
[18] = biological target: Mu-type opioid receptor (Homo sapiens) (UniProt P35372); test: Compound was tested for antagonist activity against mu opioid receptor on electrically stimulated guinea pig ileal longitudinal muscle myenteric plexus (GPI) at 100 nM using M as agonist ligand. IC50; assay type: functional; outline: as §2
[19] = test system: Mus musculus; test: Compound was tested for antagonism of the antinociceptive effect of U-50, 488H opioid agonist, sc in mice in an acetic acid writhing assay in a treated group(icv with 100 nmol of 2.HCl in 5 microL of saline); assay type: functional; outline: as §5
[20] = biological target: Kappa-type opioid receptor (Homo sapiens) (UniProt P41145); test: Compound was tested for antagonist activity against kappa opioid receptor on electrically stimulated guinea pig ileal longitudinal muscle myenteric plexus (GPI) at 100 nM using U-50,488H as agonist ligand.; assay type: functional; outline: as §2
[21] = test system: Mus musculus; test: Compound was tested for antagonism of the antinociceptive effect of U-50, 488H opioid agonist, sc in mice in an acetic acid writhing assay in a control group; assay type: functional; outline: as §5
[22] = biological target: T1, Mu-type opioid receptor; test: Binding affinity against Opioid receptor mu 1 was measured in the guinea pig brain membranes using [3H]DAMGO as radioligand; assay type: cell membranes, Membrane
Outline: (§6)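 Guinea pig brain membranes, using a modified version of a published method. μ sites were labelled with [³H]DAMGO. κ sites were labelled with [³H]EK plus 1 μM unlabeled DAMGO. δ sites were labelled with [³H]DADLE plus 1 μM unlabeled DAMGO. Ki values were derived by displacement.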

[23] = biological target: T2, Kappa-type opioid receptor; test: Binding affinity against Opioid receptor kappa 1 was measured in the guinea pig brain membranes using [3H]EK in the presence of 1 uM unlabeled DAMGO as radioligand; assay type: cell membranes, Membrane; outline: as §6
[24] = biological target: Opioid receptors; mu & kappa (Homo sapiens) (UniProt P41145+P35372); test: Ki ratio measured as the ke values of mu receptor/kappa receptor from guinea pig brain membranes.
[25] = biological target: Mu-type opioid receptor (Homo sapiens) (UniProt P35372); test: Compound was tested for antagonist activity against mu opioid receptor on electrically stimulated guinea pig ileal longitudinal muscle myenteric plexus (GPI) at 100 nM using M as agonist ligand.; assay type: functional; outline: as §2

T2 sequence (P41144 whole entry): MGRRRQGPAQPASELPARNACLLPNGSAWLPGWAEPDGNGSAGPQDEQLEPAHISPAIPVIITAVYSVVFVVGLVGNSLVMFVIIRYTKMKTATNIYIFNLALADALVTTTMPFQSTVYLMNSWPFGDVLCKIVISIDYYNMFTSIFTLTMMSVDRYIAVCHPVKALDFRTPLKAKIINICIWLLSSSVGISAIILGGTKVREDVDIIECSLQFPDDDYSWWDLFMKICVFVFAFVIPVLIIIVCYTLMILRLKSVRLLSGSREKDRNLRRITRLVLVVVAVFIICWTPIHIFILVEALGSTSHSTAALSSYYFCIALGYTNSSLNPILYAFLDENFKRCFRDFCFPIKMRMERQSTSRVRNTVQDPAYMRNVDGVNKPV
Kappa-type opioid receptor (Cavia porcellus), sequence (P41144 whole entry): as above
Mu-type opioid receptor (Homo sapiens), sequence (P35372 whole entry): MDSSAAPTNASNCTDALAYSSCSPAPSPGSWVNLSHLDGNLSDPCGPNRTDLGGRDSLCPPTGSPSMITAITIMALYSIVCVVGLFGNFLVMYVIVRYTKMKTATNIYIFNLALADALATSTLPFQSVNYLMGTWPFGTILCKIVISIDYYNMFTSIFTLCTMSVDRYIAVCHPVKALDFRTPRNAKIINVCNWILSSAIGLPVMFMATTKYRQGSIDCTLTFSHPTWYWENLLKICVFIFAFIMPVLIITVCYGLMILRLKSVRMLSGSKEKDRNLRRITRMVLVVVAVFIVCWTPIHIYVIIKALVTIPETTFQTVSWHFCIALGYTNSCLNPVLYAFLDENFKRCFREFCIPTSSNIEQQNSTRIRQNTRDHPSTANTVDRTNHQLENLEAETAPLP
Delta-type opioid receptor (Mus musculus), sequence (P32300 whole entry): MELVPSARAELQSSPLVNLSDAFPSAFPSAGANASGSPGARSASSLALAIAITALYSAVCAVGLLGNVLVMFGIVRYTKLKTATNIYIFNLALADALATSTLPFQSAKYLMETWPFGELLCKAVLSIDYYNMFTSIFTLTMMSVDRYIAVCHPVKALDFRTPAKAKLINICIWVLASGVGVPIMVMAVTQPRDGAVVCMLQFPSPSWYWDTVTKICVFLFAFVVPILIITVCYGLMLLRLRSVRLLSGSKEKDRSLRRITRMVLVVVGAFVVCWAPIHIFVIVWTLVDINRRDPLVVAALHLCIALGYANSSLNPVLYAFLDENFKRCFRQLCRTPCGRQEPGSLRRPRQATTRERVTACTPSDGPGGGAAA
Mu-type opioid receptor (Cavia porcellus), sequence (P97266 whole entry): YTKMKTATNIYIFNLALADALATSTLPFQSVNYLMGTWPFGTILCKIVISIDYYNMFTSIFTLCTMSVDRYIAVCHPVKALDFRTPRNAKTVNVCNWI
T1 sequence (P97266 whole entry): as above
Opioid receptors; mu & kappa (Homo sapiens), sequence (P35372 whole entry, looked up): as the sequence (P35372 whole entry) above
Opioid receptors; mu & kappa (Homo sapiens), sequence (P41145 whole entry, looked up): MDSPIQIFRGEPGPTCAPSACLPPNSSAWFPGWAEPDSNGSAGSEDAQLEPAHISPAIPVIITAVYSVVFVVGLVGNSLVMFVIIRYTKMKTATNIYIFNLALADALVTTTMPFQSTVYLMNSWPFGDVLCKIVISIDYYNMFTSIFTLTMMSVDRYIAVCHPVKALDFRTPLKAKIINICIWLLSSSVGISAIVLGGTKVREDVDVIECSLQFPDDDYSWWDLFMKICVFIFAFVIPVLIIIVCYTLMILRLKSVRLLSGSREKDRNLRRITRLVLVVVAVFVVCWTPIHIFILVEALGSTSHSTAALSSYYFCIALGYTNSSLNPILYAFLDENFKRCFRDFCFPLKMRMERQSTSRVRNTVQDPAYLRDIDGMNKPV
Kappa-type opioid receptor (Homo sapiens), sequence (P41145 whole entry): as the sequence (P41145 whole entry, looked up) above

Compound: Oc1ccc2c3c1O[C@H]1c4[nH]c5c(c4C[C@@]4(O)[C@@H](C2)N(CC2CC2)CC[C@]314)C[C@@]1(O)[C@H]2Cc3ccc(O)c4c3[C@@]1(CCN2CC1CC1)[C@H]5O4 [NORBINALTORPHIMINE]
- Ke [1]: 0.21 nM
- Ki [2]: 47 nM
- Activity [3]: 16
- Ki [4]: 0.26 nM
- Ke [5]: 0.55 nM
- Ke [6]: 22 nM
- Ke [7]: 10.6 nM
- Ke [8]: 14 nM
- Activity [9]: 14

Compound: Oc1ccc2c3c1O[C@H]1c4sc5c(c4C[C@@]4(O)[C@@H](C2)N(CC2CC2)CC[C@]314)C[C@@]1(O)[C@H]2Cc3ccc(O)c4c3[C@@]1(CCN2CC1CC1)[C@H]5O4
- Ke [1]: 3.1 nM
- Ki [2]: 189 nM
- Activity [3]: -26
- ED50 [10]: 0.91 mg/kg
- Ratio [11]: 4
- Ki [4]: 1.4 nM
- ED50 [12]: 0.038 mg/kg
- Ke [5]: 2.6 nM
- Ke [6]: > 103 nM
- ED50 [13]: 5.4 mg/kg
- Ratio [14]: 39
- Ke [7]: 33 nM
- Ke [8]: 41 nM
- ED50 [15]: 0.13 mg/kg
- Ke [16]: > 556 nM
- Ratio [17]: 1.9
- Ratio [18]: 3.5
- Activity [9]: -17
- ED50 [19]: 11.2 mg/kg
- Ratio [20]: 33
- ED50 [21]: 1.5 mg/kg

Compound: Oc1ccc2c3c1O[C@H]1C(SSC4=CC[C@@]5(O)[C@H]6Cc7ccc(O)c8c7[C@@]5(CCN6CC5CC5)[C@H]4O8)=CC[C@@]4(O)[C@@H](C2)N(CC2CC2)CC[C@]314
- Activity [3]: 15
- Ratio [11]: 8.6
- Ke [5]: 3.5 nM
- Ratio [14]: 9.7
- Ke [7]: 13.2 nM
- Ke [8]: 2.2 nM
- Ratio [18]: 14.6
- Activity [9]: 40

Compound: O=C1C(=Cc2ccccc2)C[C@@]2(O)[C@H]3Cc4ccc(O)c5c4[C@@]2(CCN3CC2CC2)[C@H]1O5
- Activity [3]: -35
- Ratio [11]: 35
- Ke [5]: 100 nM
- Ratio [14]: 2
- Ke [7]: 2.9 nM
- Ke [8]: 8.3 nM
- Ratio [18]: 13.1
- Activity [9]: -8

Compound: Oc1ccc2c3c1O[C@H]1C4=C(C[C@@]5(O)[C@@H](C2)N(CC2CC2)CC[C@]315)C(c1ccccc1)C1=C(O4)[C@@H]2Oc3c(O)ccc4c3[C@@]23CCN(CC2CC2)[C@H](C4)[C@]3(O)C1
- Ki [22]: 29 nM
- Activity [3]: 9
- Ki [23]: 10 nM
- Ratio [11]: 3.8
- Ratio [24]: 11
- Ke [5]: 2.6 nM
- Ratio [25]: 3.6
- Ratio [14]: 39
- Ke [7]: 36 nM
- Ke [8]: 39 nM
- Activity [9]: -24

Compound: Cn1c2c(c3c1[C@@H]1Oc4c(O)ccc5c4[C@@]14CCN(CC1CC1)[C@H](C5)[C@]4(O)C3)C[C@@]1(O)[C@H]3Cc4ccc(O)c5c4[C@@]1(CCN3CC1CC1)[C@H]2O5 [BINALTORPHIMINE]
- Ki [22]: 18 nM
- Ki [23]: 0.41 nM
- Ratio [24]: 44
